Experimental data gathered from unrelated publications.
Compare with care: the assays were run in different laboratories.
Sample: plasma

Compound | system | conditions | endpoint | result
CCNCCCNC/C=C\CNCCCNCC | human | intravenous, 100 mg, patients, infusion | Vd | 1.17 L/kg
CC(C)(Sc1ccncc1-c1ccc(C#N)c2ccccc12)C(=O)O | male human | oral, 40 mg, single dose, fasted, healthy volunteers | Vd/F | 280 L
c1cnc2ccc(Nc3nc(NC4CC4)c4nc[nH]c4n3)cc2c1 | human | oral, 200 mg/m², patients | Vd/F | 267 L
C[C@@]1(c2cc(NC(=O)c3ccc(C#N)cn3)ccc2F)C=CSC(N)=N1 | human | oral, 150 mg, single dose | Vd/F | 247 L
COc1ccc([C@@H]2CN(C(=O)[C@@H](O)CO)C[C@@]2(C)[C@@H](C)O)cc1OC1CN(c2ccc(C)cn2)C1 | human | oral, 10 mg, single dose, healthy volunteers | Vd/F | 57.6 L
COc1cc(C(=O)NC2CCN(C)CC2)c(F)cc1Nc1ncc(C(F)(F)F)c(Oc2cccc3c2C(=O)N(C)C3)n1 | human | oral, 10 mg, multiple doses, once daily, patients | Vd/F | 776 L
CO[C@H]1CC[C@H](N2C(=O)CNc3ncc(-c4ccc(C(C)(C)O)nc4)nc32)CC1 | human | oral, 7.5 mg, patients | Vd/F | 235 L
Cc1cc(Nc2cc(N3CCN(C)CC3)nc(/C=C/c3ccccc3)n2)n[nH]1 | human | oral, 120 mg/m², patients | Vd/F | 2440 L
